The values that follow come from ChEMBL document CHEMBL1770062, “Synthesis and in vitro antitumor activity of new butenolide-containing dithiocarbamates” (Bioorg Med Chem Lett, 2011).

Structures are written as SMILES.

The first test deals with HeLa. Description: Antitumor activity against human HeLa cells after 72 hrs by MTT assay. It is filed as functional, cell-based. The note with it: Homo sapiens, HeLa, 72 h; read-out: IC50. A digest of the protocol: (§1)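 Cells in RPMI 1640 with 10% FBS, 2 mm glutamine, penicillin and streptomycin were seeded at 5 × 10³ per well in 96-well plates. After 24 h at 37 °C the medium was replaced with medium holding compound at several concentrations, and cells were exposed for 72 h. MTT (5 mg/mL stock in PBS) was added for 4 h at 37 °C, formazan was dissolved in DMSO and absorbance read at 490 nm. IC50 was taken from dose–response curves, at least three independent experiments, mean ± SE.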
For orientation: Tetrazolium dyes change colour on reduction, which living cells bring about.
For orientation: IC50 means the midpoint of a concentration-inhibition curve. For the compound `CC(C)N(C(=S)SCC1=CC(=O)OC1)C(C)C`, the half-inhibitory concentration (IC50) was 28.5 µM.

Turning to `O=C1C=C(CSC(=S)N2CCCC2)CO1`, the 50% inhibitory concentration (IC50) is above 50 µg/mL.

Consider `CN1CCN(C(=S)SCC2=CC(=O)OC2)CC1`, for which the IC50 is above 50 µg/mL.

Take `O=C1C=C(CSC(=S)N2CCOCC2)CO1`: the half-maximal inhibitory concentration (IC50) was above 50 µg/mL.

`CN(Cc1ccccc1)C(=S)SCC1=CC(=O)OC1`: the 50% inhibitory concentration (IC50) is above 50 µg/mL.

Turning to `O=C1CC2(CO1)CSC(=S)N2C1CC1` (centres undefined), the IC50 turned out to be 28.7 µM.

Consider `O=C1CC2(CO1)CSC(=S)N2Cc1ccccc1` (centres undefined), for which the 50% inhibitory concentration (IC50) is above 50 µg/mL.

`O=C1CC2(CO1)CSC(=S)N2c1ccccc1` (centres undefined): the IC50 amounted to 18 µM.

In the case of `Cc1ccc(N2C(=S)SCC23COC(=O)C3)cc1` (centres undefined), the concentration for half-maximal inhibition (IC50) is above 50 µg/mL.

Regarding `O=C1CC2(CO1)CSC(=S)N2c1ccc(Cl)cc1` (centres undefined), the concentration for half-maximal inhibition (IC50) was above 50 µg/mL.

Take `O=C1CC2(CO1)CSC(=S)N2c1ccc(F)cc1` (centres undefined): the concentration for half-maximal inhibition (IC50) is above 50 µg/mL.

With `O=C1CC2(CO1)CSC(=S)N2c1ccccc1O` (centres undefined), the IC50 is above 50 µg/mL.

Consider `O=c1[nH]cc(F)c(=O)[nH]1` [FLUOROURACIL], for which the IC50 amounted to 41.5 µM.

Staying with this test, now noted: hela.
As to `CCNC(=S)SCC1=CCOC1=O`, the half-maximal inhibitory concentration (IC50) entry is reported as “Not Active”.

For the compound `O=C1OCC=C1CSC(=S)Nc1ccc(Cl)cc1`, the concentration for half-maximal inhibition (IC50) result is “Not Active”.

Test system in a further test: not listed separately
The test can be described thus: Antitumor activity against human EC9706 cells after 72 hrs by MTT assay. It is filed as functional, cell-based. The note with it: Homo sapiens, EC9706, 72 h; read-out: IC50. A digest of the protocol: as §1
In the case of `CCNC(=S)SCC1=CCOC1=O`, the IC50 is 44.4 µM.

In the case of `CC(C)N(C(=S)SCC1=CC(=O)OC1)C(C)C`, the half-maximal inhibitory concentration (IC50) was found to be 49.2 µM.

With `O=C1C=C(CSC(=S)N2CCCC2)CO1`, the IC50 was determined as 106 µM.

For `CN1CCN(C(=S)SCC2=CC(=O)OC2)CC1`, the IC50 came out at 35.8 µM.

For `O=C1C=C(CSC(=S)N2CCOCC2)CO1`, the 50% inhibitory concentration (IC50) is above 50 µg/mL.

As for `CN(Cc1ccccc1)C(=S)SCC1=CC(=O)OC1`, the IC50 is above 50 µg/mL.

`O=C1CC2(CO1)CSC(=S)N2C1CC1` (centres undefined): the IC50 is above 50 µg/mL.

In the case of `O=C1CC2(CO1)CSC(=S)N2Cc1ccccc1` (centres undefined), the IC50 was above 50 µg/mL.

For the compound `O=C1CC2(CO1)CSC(=S)N2c1ccccc1` (centres undefined), the half-maximal inhibitory concentration (IC50) is 128 µM.

As for `Cc1ccc(N2C(=S)SCC23COC(=O)C3)cc1` (centres undefined), the half-inhibitory concentration (IC50) is above 50 µg/mL.

Take `O=C1CC2(CO1)CSC(=S)N2c1ccc(Cl)cc1` (centres undefined): the half-inhibitory concentration (IC50) was found to be 32.6 µM.

For the compound `O=C1CC2(CO1)CSC(=S)N2c1ccc(F)cc1` (centres undefined), the IC50 is above 50 µg/mL.

On to `O=C1CC2(CO1)CSC(=S)N2c1ccccc1O` (centres undefined), for which the concentration for half-maximal inhibition (IC50) was above 50 µg/mL.

As for `O=c1[nH]cc(F)c(=O)[nH]1` [FLUOROURACIL], the IC50 came to 20.3 µM.

Staying with this test, now noted: ec9706.
Regarding `O=C1OCC=C1CSC(=S)Nc1ccc(Cl)cc1`, the IC50 entry is on record as “Not Active”.

The subject of the next test is MCF7. The test can be described thus: Antitumor activity against human MCF7 cells after 72 hrs by MTT assay. The note with it: Homo sapiens, MCF7, 72 h; read-out: IC50. It is filed as functional, cell-based. An outline of the steps: as §1
As to `CCNC(=S)SCC1=CCOC1=O`, the IC50 came out at 80.1 µM.

On to `CC(C)N(C(=S)SCC1=CC(=O)OC1)C(C)C`, for which the half-inhibitory concentration (IC50) was above 50 µg/mL.

In the case of `O=C1C=C(CSC(=S)N2CCCC2)CO1`, the 50% inhibitory concentration (IC50) was determined as 169 µM.

On to `CN1CCN(C(=S)SCC2=CC(=O)OC2)CC1`, for which the IC50 is above 50 µg/mL.

For `O=C1C=C(CSC(=S)N2CCOCC2)CO1`, the half-maximal inhibitory concentration (IC50) is above 50 µg/mL.

For `CN(Cc1ccccc1)C(=S)SCC1=CC(=O)OC1`, the IC50 was above 50 µg/mL.

For the compound `O=C1CC2(CO1)CSC(=S)N2C1CC1` (centres undefined), the IC50 was above 50 µg/mL.

`O=C1CC2(CO1)CSC(=S)N2Cc1ccccc1` (centres undefined): the IC50 is above 50 µg/mL.

Take `O=C1CC2(CO1)CSC(=S)N2c1ccccc1` (centres undefined): the IC50 is 134 µM.

Regarding `Cc1ccc(N2C(=S)SCC23COC(=O)C3)cc1` (centres undefined), the IC50 is above 50 µg/mL.

Turning to `O=C1CC2(CO1)CSC(=S)N2c1ccc(Cl)cc1` (centres undefined), the IC50 is above 50 µg/mL.

In the case of `O=C1CC2(CO1)CSC(=S)N2c1ccc(F)cc1` (centres undefined), the concentration for half-maximal inhibition (IC50) was above 50 µg/mL.

Take `O=C1CC2(CO1)CSC(=S)N2c1ccccc1O` (centres undefined): the concentration for half-maximal inhibition (IC50) is above 50 µg/mL.

Take `O=c1[nH]cc(F)c(=O)[nH]1` [FLUOROURACIL]: the IC50 turned out to be 7.54 µM.

The test is the same for the next values; noted with them: mcf7.
Take `O=C1OCC=C1CSC(=S)Nc1ccc(Cl)cc1`: the 50% inhibitory concentration (IC50) entry is “Not Active”.

A further test has as its system PC-3. The test can be described thus: Antitumor activity against human PC3 cells after 72 hrs by MTT assay. It is filed as functional, cell-based. The note with it: Homo sapiens, PC-3, 72 h; read-out: IC50. A digest of the protocol: as §1
Turning to `CCNC(=S)SCC1=CCOC1=O`, the IC50 amounted to 30.6 µM.

For the compound `CC(C)N(C(=S)SCC1=CC(=O)OC1)C(C)C`, the IC50 is above 50 µg/mL.

`O=C1C=C(CSC(=S)N2CCCC2)CO1`: the IC50 was above 50 µg/mL.

For the compound `CN1CCN(C(=S)SCC2=CC(=O)OC2)CC1`, the half-inhibitory concentration (IC50) is above 50 µg/mL.

Take `O=C1C=C(CSC(=S)N2CCOCC2)CO1`: the IC50 is above 50 µg/mL.

As to `CN(Cc1ccccc1)C(=S)SCC1=CC(=O)OC1`, the half-maximal inhibitory concentration (IC50) is above 50 µg/mL.

As for `O=C1CC2(CO1)CSC(=S)N2C1CC1` (centres undefined), the IC50 was above 50 µg/mL.

As for `O=C1CC2(CO1)CSC(=S)N2Cc1ccccc1` (centres undefined), the concentration for half-maximal inhibition (IC50) is above 50 µg/mL.

`O=C1CC2(CO1)CSC(=S)N2c1ccccc1` (centres undefined): the IC50 was above 50 µg/mL.

Regarding `Cc1ccc(N2C(=S)SCC23COC(=O)C3)cc1` (centres undefined), the IC50 is 98.1 µM.

For the compound `O=C1CC2(CO1)CSC(=S)N2c1ccc(Cl)cc1` (centres undefined), the IC50 is above 50 µg/mL.

As for `O=C1CC2(CO1)CSC(=S)N2c1ccc(F)cc1` (centres undefined), the half-inhibitory concentration (IC50) was above 50 µg/mL.

As for `O=C1CC2(CO1)CSC(=S)N2c1ccccc1O` (centres undefined), the IC50 was above 50 µg/mL.

Regarding `O=c1[nH]cc(F)c(=O)[nH]1` [FLUOROURACIL], the IC50 is 29.3 µM.

The same test, now with this note: pc-3.
Turning to `O=C1OCC=C1CSC(=S)Nc1ccc(Cl)cc1`, the concentration for half-maximal inhibition (IC50) entry is on record as “Not Active”.

Test system in a further test: not listed separately
The test can be described thus: Antitumor activity against human SPC-A1 cells after 72 hrs by MTT assay. The note with it: Homo sapiens, SPCA1, 72 h; read-out: IC50. It is filed as functional, cell-based. A digest of the protocol: as §1
Consider `CC(C)N(C(=S)SCC1=CC(=O)OC1)C(C)C`, for which the IC50 was above 50 µg/mL.

As to `O=C1C=C(CSC(=S)N2CCCC2)CO1`, the concentration for half-maximal inhibition (IC50) turned out to be 60 µM.

Regarding `CN1CCN(C(=S)SCC2=CC(=O)OC2)CC1`, the half-maximal inhibitory concentration (IC50) was above 50 µg/mL.

In the case of `CN(Cc1ccccc1)C(=S)SCC1=CC(=O)OC1`, the IC50 is above 50 µg/mL.

In the case of `O=C1CC2(CO1)CSC(=S)N2C1CC1` (centres undefined), the IC50 was above 50 µg/mL.

As to `O=C1CC2(CO1)CSC(=S)N2Cc1ccccc1` (centres undefined), the half-maximal inhibitory concentration (IC50) is above 50 µg/mL.

For the compound `O=C1CC2(CO1)CSC(=S)N2c1ccccc1` (centres undefined), the concentration for half-maximal inhibition (IC50) was found to be 101 µM.

Regarding `Cc1ccc(N2C(=S)SCC23COC(=O)C3)cc1` (centres undefined), the IC50 was above 50 µg/mL.

Regarding `O=C1CC2(CO1)CSC(=S)N2c1ccc(Cl)cc1` (centres undefined), the IC50 is above 50 µg/mL.

Consider `O=C1CC2(CO1)CSC(=S)N2c1ccc(F)cc1` (centres undefined), for which the IC50 is above 50 µg/mL.

On to `O=C1CC2(CO1)CSC(=S)N2c1ccccc1O` (centres undefined), for which the IC50 was above 50 µg/mL.

`O=c1[nH]cc(F)c(=O)[nH]1` [FLUOROURACIL]: the IC50 was determined as 26.9 µM.

The same test, now with this note: spc-a1.
Take `CCNC(=S)SCC1=CCOC1=O`: the IC50 result was “Not Active”.

Consider `O=C1OCC=C1CSC(=S)Nc1ccc(Cl)cc1`, for which the IC50 entry is “Not Active”.
